Where two headings read alike, the source gives them in different places.
Columns and labels:
Escherichia coli = test: Disc diffusion antimicrobial test; format: cell-based; settings: Escherichia coli, 24 h, read-out: zone of inhibition (diameter of inhibition)
How it was run: (§1)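 Disc diffusion on nutrient agar, test compound at 100 μg/mL with DMSO as solvent. Plates incubated at 37 °C for 24 h after inoculation, then zone of inhibition measured and compared with standards. Controls were DMSO, amoxicillin, ciprofloxacin and tetracycline.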

SF-539 = test: NCI 60-cell line screen; format: cell-based, human
How it was run: (§2)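 Test compounds were submitted to the National Cancer Institute and run under NCI's standard 60-cell-line protocols. Read-outs were taken from percent-growth versus log-concentration curves.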

HT29 = test: NCI 60-cell line screen; format: cell-based, human
MOLT-4 = test: NCI 60-cell line screen; format: cell-based, human
BT-549 = test: NCI 60-cell line screen; format: cell-based, human
HOP-62 = test: NCI 60-cell line screen; format: cell-based, human
OVCAR-3 = test: NCI 60-cell line screen; format: cell-based, human
HOP-92 = test: NCI 60-cell line screen; format: cell-based, human
A549 cancer cell line = test: MTT assay; format: cell-based; settings: Homo sapiens, A549, 72 h
How it was run: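 A549 in DMEM and MCF-7 in RPMI, each with 10% heat-inactivated FBS, 1% penicillin/streptomycin and 2 mmol/L glutamine at 37 °C, 5% CO2. Seeded at 2000 (A549) or 10,000 (MCF-7) cells/well and attached 24 h. Then 72 h with test compound at varying concentrations. MTT (5 mg/mL stock) added for 4 h at 37 °C, formazan dissolved in DMSO, absorbance read at 450/540 nm. Triplicates in three separate experiments.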

A498 = test: NCI 60-cell line screen; format: cell-based, human
SNB-19 = test: NCI 60-cell line screen; format: cell-based, human
How it was run: as §2

PI3Kγ enzyme = PI3Kγ enzyme (Homo sapiens, UniProt P48736); test: Adapta universal kinase assay, anti-PI3Kγ activity; format: biochemical
PI3Kγ enzyme, sequence (P48736 whole entry): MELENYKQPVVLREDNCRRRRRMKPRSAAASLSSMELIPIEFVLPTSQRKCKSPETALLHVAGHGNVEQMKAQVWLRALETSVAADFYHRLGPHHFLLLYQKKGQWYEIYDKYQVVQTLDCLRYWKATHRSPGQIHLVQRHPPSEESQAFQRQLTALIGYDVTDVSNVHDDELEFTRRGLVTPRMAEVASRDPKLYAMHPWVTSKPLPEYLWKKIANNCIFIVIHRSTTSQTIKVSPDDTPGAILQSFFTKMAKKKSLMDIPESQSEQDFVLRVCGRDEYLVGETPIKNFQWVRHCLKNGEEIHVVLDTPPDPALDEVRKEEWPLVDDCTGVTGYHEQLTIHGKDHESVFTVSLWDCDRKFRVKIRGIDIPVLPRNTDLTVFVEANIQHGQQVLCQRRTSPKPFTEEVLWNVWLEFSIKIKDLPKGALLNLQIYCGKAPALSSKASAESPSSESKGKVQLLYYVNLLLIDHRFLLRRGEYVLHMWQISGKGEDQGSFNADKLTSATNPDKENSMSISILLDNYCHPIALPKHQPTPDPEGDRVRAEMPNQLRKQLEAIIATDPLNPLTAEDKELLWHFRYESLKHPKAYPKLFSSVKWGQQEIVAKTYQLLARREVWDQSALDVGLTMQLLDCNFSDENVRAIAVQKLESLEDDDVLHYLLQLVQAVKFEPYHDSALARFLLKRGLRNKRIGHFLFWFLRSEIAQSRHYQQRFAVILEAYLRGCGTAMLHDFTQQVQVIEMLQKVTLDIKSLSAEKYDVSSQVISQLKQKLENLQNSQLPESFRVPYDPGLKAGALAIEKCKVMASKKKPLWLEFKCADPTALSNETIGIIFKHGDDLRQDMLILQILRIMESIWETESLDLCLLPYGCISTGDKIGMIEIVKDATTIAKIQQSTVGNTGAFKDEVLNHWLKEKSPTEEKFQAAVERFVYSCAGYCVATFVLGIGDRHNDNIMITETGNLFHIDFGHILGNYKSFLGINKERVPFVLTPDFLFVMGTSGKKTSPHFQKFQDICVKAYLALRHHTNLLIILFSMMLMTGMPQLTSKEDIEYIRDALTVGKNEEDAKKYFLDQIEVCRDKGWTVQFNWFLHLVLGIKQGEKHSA
How it was run: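 Adapta ADP-detection TR-FRET immunoassay with test compound at 100 μM. The kinase reaction runs 60 min. It is then stopped by a detection solution of EDTA, europium-labelled anti-ADP antibody and Alexa Fluor 647-labelled ADP tracer. ADP formed displaces the tracer and lowers the TR-FRET signal. ADP formation is calculated from the emission ratio.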

SW-620 = test: NCI 60-cell line screen; format: cell-based, human
How it was run: as §2

HL-60(TB) = settings: leukemia
UACC-257 = test: NCI 60-cell line screen; format: cell-based, human
How it was run: as §2

NCI-H522 = test: NCI 60-cell line screen; format: cell-based, human
Staphylococcus aureus = test: Disc diffusion antimicrobial test; format: cell-based; settings: Staphylococcus aureus, 24 h, read-out: zone of inhibition (diameter of inhibition)
How it was run: as §1

OVCAR-8 = test: NCI 60-cell line screen; format: cell-based, human
How it was run: as §2

OVCAR-5 = test: NCI 60-cell line screen; format: cell-based, human
How it was run: as §2

K-562 = test: NCI 60-cell line screen; format: cell-based, human
MALME-3M = test: NCI 60-cell line screen; format: cell-based, human
MDA-MB-435 = test: NCI 60-cell line screen; format: cell-based, human
M14 = test: NCI 60-cell line screen; format: cell-based, human

`O=C(CN1CCN(CC(=O)Nc2nc3ccccc3s2)CC1)Nc1ccc([N+](=O)[O-])cc1` [OMS14, N-(benzo[d]thiazol-2-yl)-2-(4-(2-((4-nitrophenyl)amino)-2-oxoethyl)piperazin-1-yl)acetamide] gave a zone of inhibition at 100 µg/mL (Escherichia coli) of 0 mm, a GI50 (SF-539; Homo sapiens, SF-539) of 2 µM and an IC50 (SF-539; Homo sapiens, SF-539) of 4.3 µM. For the same compound, the CC50 (SF-539; Homo sapiens, SF-539, read-out: LC50) was 20 µM, the TGI (SF-539; SF-539, CNS cancer) was 5.5 µM and the TGI (HT29; HT29, colon cancer) was 3.6 µM. It also gave a GI50 (HT29; Homo sapiens, HT-29) of 1.3 µM, an IC50 (HT29; Homo sapiens, HT-29) of 2.1 µM and a CC50 (HT29; Homo sapiens, HT-29, read-out: LC50) of 10.2 µM. The GI50 (MOLT-4; Homo sapiens, MOLT-4) was 1.1 µM, the IC50 (MOLT-4; Homo sapiens, MOLT-4) was 2.5 µM and the CC50 (MOLT-4; Homo sapiens, MOLT-4, read-out: LC50) was > 100 µM. For the same compound, the TGI (MOLT-4; MOLT-4, leukemia) was 9.5 µM, the TGI (BT-549; BT-549, breast cancer) was 9.8 µM and the GI50 (BT-549; Homo sapiens, BT-549) was 3 µM. It also gave an IC50 (BT-549; Homo sapiens, BT-549) of 7.8 µM, a CC50 (BT-549; Homo sapiens, BT-549, read-out: LC50) of 36.3 µM and a TGI (HOP-62; HOP-62, non-small cell lung cancer) of 3.7 µM. It also gave a GI50 (HOP-62; Homo sapiens, HOP-62) of 1.7 µM, an IC50 (HOP-62; Homo sapiens, HOP-62) of 3.2 µM and a CC50 (HOP-62; Homo sapiens, HOP-62, read-out: LC50) of 8.3 µM. The GI50 (OVCAR-3; Homo sapiens, OVCAR-3) was 2.3 µM, the IC50 (OVCAR-3; Homo sapiens, OVCAR-3) was 4.3 µM and the CC50 (OVCAR-3; Homo sapiens, OVCAR-3, read-out: LC50) was > 100 µM. The TGI (OVCAR-3; OVCAR-3, ovarian cancer) was 6.6 µM, the TGI (HOP-92; HOP-92, non-small cell lung cancer) was 8.3 µM and the GI50 (HOP-92; Homo sapiens, HOP-92) was 2.3 µM. For the same compound, the IC50 (HOP-92; Homo sapiens, HOP-92) was 9.1 µM, the CC50 (HOP-92; Homo sapiens, HOP-92, read-out: LC50) was 89.1 µM and the IC50 (A549 cancer cell line) was 26.1 µM. It also gave an inhibition at 100 µM (A549 cancer cell line; read-out: experimental % of inhibition on A549 cancer cell line) of 90.6%, a TGI (A498; A498, renal cancer) of 3.7 µM and a GI50 (A498; Homo sapiens, A498) of 1.7 µM. It also gave an IC50 (A498; Homo sapiens, A498) of 3.8 µM, a CC50 (A498; Homo sapiens, A498, read-out: LC50) of 7.9 µM and a GI50 (SNB-19; Homo sapiens, SNB-19) of 2.8 µM. The IC50 (SNB-19; Homo sapiens, SNB-19) was 4.9 µM, the CC50 (SNB-19; Homo sapiens, SNB-19, read-out: LC50) was > 100 µM and the TGI (SNB-19; SNB-19, CNS cancer) was 12.3 µM. It also gave an inhibition at 100 µM (PI3Kγ enzyme; read-out: % of inhibition (mean) against PI3Kγ enzyme) of 19%, an inhibition at 100 µM (PI3Kγ enzyme; read-out: % of inhibition against PI3Kγ enzyme, point 1) of 15% and an inhibition at 100 µM (PI3Kγ enzyme; read-out: % of inhibition against PI3Kγ enzyme, point 2) of 24%. It also gave a GI50 (SW-620; Homo sapiens, SW-620) of 0.8 µM, an IC50 (SW-620; Homo sapiens, SW-620) of 1.1 µM and a CC50 (SW-620; Homo sapiens, SW-620, read-out: LC50) of 87.1 µM. The TGI (SW-620; SW-620, colon cancer) was 5.9 µM, the TGI (HL-60(TB)) was 7.6 µM and the GI50 (UACC-257; Homo sapiens, UACC-257) was 2.1 µM. The IC50 (UACC-257; Homo sapiens, UACC-257) was 4.2 µM, the CC50 (UACC-257; Homo sapiens, UACC-257, read-out: LC50) was 11.7 µM and the TGI (UACC-257; UACC-257, melanoma) was 4.7 µM. The GI50 (NCI-H522; Homo sapiens, NCI-H522) was 1.5 µM, the IC50 (NCI-H522; Homo sapiens, NCI-H522) was 3 µM and the CC50 (NCI-H522; Homo sapiens, NCI-H522, read-out: LC50) was 6.5 µM. For the same compound, the TGI (NCI-H522; NCI-H522, non-small cell lung cancer) was 3.2 µM, the zone of inhibition at 100 µg/mL (Staphylococcus aureus) was 15 mm and the GI50 (OVCAR-8; Homo sapiens, OVCAR-8) was 1.4 µM. For the same compound, the IC50 (OVCAR-8; Homo sapiens, OVCAR-8) was 2.4 µM, the CC50 (OVCAR-8; Homo sapiens, OVCAR-8, read-out: LC50) was > 100 µM and the TGI (OVCAR-8; OVCAR-8, ovarian cancer) was 4.3 µM. The GI50 (OVCAR-5; Homo sapiens, OVCAR-5) was 1.5 µM, the IC50 (OVCAR-5; Homo sapiens, OVCAR-5) was 3.2 µM and the CC50 (OVCAR-5; Homo sapiens, OVCAR-5, read-out: LC50) was 57.5 µM. It also gave a TGI (OVCAR-5; OVCAR-5, ovarian cancer) of 4.8 µM, a GI50 (K-562; Homo sapiens, K562) of 2.6 µM and an IC50 (K-562; Homo sapiens, K562) of 3 µM. The CC50 (K-562; Homo sapiens, K562, read-out: LC50) was > 100 µM, the TGI (K-562; K-562, leukemia) was 100 µM and the GI50 (MALME-3M; Homo sapiens, Malme-3M) was 3 µM. For the same compound, the IC50 (MALME-3M; Homo sapiens, Malme-3M) was 6.6 µM, the CC50 (MALME-3M; Homo sapiens, Malme-3M, read-out: LC50) was 35.5 µM and the TGI (MALME-3M; MALME-3M, melanoma) was 9.3 µM. For the same compound, the GI50 (MDA-MB-435; Homo sapiens, MDA-MB-435) was 1.8 µM, the IC50 (MDA-MB-435; Homo sapiens, MDA-MB-435) was 3 µM and the CC50 (MDA-MB-435; Homo sapiens, MDA-MB-435, read-out: LC50) was 15.1 µM. It also gave a TGI (MDA-MB-435; MDA-MB-435, melanoma) of 4.6 µM, a GI50 (M14; Homo sapiens, M14) of 1.7 µM and an IC50 (M14; Homo sapiens, M14) of 3 µM. It also gave a CC50 (M14; Homo sapiens, M14, read-out: LC50) of 8.3 µM and a TGI (M14; M14, melanoma) of 3.8 µM.
